# Entries after “also recorded” stand apart in the source; their conditions may differ.
# Assays:
# [1] = system: human foreskin fibroblasts (HFF); test: Mammalian cell cytotoxicity screen; format: cell-based; conditions: Fibroblast, 24 h, read-out: HFF IC50
# In short: (§1)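 HFF and U-20S were kept in DMEM with 10% heat-inactivated bovine serum, 2 mM L-glutamine, penicillin/streptomycin, 10% Medium 199 and gentamicin, at 36.5 °C with 5% CO2. Confluent cells (~20,000/well plated) were treated with 0–100 µM test compound for 24 h in duplicate. Alamar Blue (0.5 mM resazurin, 4 h, 37 °C) was read at ex 530/25, em 590/25; untreated cells defined 100% viability.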
# PRU T. gondii = test: T. gondii growth inhibition in vitro screen, PRU-dTom strain; format: cell-based, Toxoplasma gondii; conditions: for IC50: Toxoplasma gondii, 120 h, read-out: PRU T. gondii IC50; for activity against PRU T. gondii (in words): PRU strain
# In short: (§2)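 HFF (~20,000/well) were grown to confluence, then infected with dTomato-expressing tachyzoites: RH 2000/well for 24 h, or PRU 8000/well for 48 h, at 37 °C. Medium was replaced and test compound in DMSO added at 0–100 µM in duplicate, with pyrimethamine as positive control. Fluorescence (ex 530/25, em 590/25) was read over 5 days; IC50 was the concentration halving RFU at day 5.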
# RH T. gondii = test: T. gondii growth inhibition in vitro screen, RH-dTom strain; format: cell-based, Toxoplasma gondii; conditions: for activity against RH T. gondii (in words): primary screen
# In short: as §2
# T. gondii = conditions: ref Sanford et al., 2018; cited from earlier work
# [2] = system: RH-dTom tachyzoites in pre-treated HFF cells; test: Host cell; format: cell-based, Toxoplasma gondii
# In short: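 HFF were grown to confluence in 96-well plates and exposed to 10 µM test compound for 24 h at 37 °C, in triplicate. Cells were washed twice with D10 medium, then infected with RH-dTom tachyzoites. Parasite growth was followed by fluorescence for 5 days post-infection and expressed relative to control.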
# [3] = Metabolic stability in human liver microsomes; format: in vitro ADME
# In short: (§3)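 Test compound (1 µM) was incubated with human or mouse liver microsomes (0.4 mg/mL protein) at 37 °C. Reactions were started with an NADPH-regenerating system and quenched at 2, 30 and 60 min. Remaining compound was quantified by LCMS to derive half-life, in vitro intrinsic clearance and predicted hepatic extraction ratio.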
# [4] = system: human embryonic kidney cells (HEK-293); test: Mammalian cell cytotoxicity screen; format: cell-based; conditions: HEK293, 24 h, read-out: HEK293 IC50
# In short: (§4)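 HEK-293 and HC-04 were kept in DMEM with 10% heat-inactivated bovine serum, 2 mM L-glutamine, penicillin/streptomycin and gentamicin (no Medium 199), at 36.5 °C with 5% CO2. Cells (~20,000/well) were grown to confluence, then treated with 0–100 µM test compound for 24 h in duplicate. Alamar Blue (0.5 mM resazurin, 4 h, 37 °C) was read at ex 530/25, em 590/25; viability was relative to untreated cells (100%).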
# [5] = system: human osteosarcoma cells (U-20S); test: Mammalian cell cytotoxicity screen; format: cell-based; conditions: U2OS, 24 h, read-out: U2OS IC50
# In short: as §1
# [6] = Kinetic aqueous solubility by nephelometry; format: physicochemical; conditions: PBS pH 6.5, pH 6.5, aqueous buffer, kinetic from dmso stock
# In short: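 Kinetic solubility was determined by nephelometry after 30 min at room temperature. A solubility range was reported.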
# [7] = system: murine macrophages (NR-9456); test: Mammalian cell cytotoxicity screen; format: cell-based; conditions: Mus musculus, Macrophage, 24 h, read-out: NR-9456 IC50
# In short: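 Murine macrophages NR-9456 were maintained with added 1 mM sodium pyruvate and plated at ~20,000/well to confluence. They were exposed to 0–100 µM test compound for 24 h in duplicate. Resazurin (0.5 mM) was added for 4 h at 37 °C with 5% CO2, and fluorescence was read at ex 530/25, em 590/25. Viability was normalised to no-compound wells (100%).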
# [8] = Metabolic stability in mouse liver microsomes; format: in vitro ADME
# In short: as §3
# [9] = system: human liver cells (HC-04); test: Mammalian cell cytotoxicity screen; format: cell-based; conditions: HC04, 24 h, read-out: HCO4 IC50
# In short: as §4
# human albumin = human albumin (Homo sapiens, UniProt P02768); test: Chromatography-based protein binding; format: in vitro ADME; conditions: estimated by chromatographic method, human albumin column
# Sequence of human albumin (P02768 25-609): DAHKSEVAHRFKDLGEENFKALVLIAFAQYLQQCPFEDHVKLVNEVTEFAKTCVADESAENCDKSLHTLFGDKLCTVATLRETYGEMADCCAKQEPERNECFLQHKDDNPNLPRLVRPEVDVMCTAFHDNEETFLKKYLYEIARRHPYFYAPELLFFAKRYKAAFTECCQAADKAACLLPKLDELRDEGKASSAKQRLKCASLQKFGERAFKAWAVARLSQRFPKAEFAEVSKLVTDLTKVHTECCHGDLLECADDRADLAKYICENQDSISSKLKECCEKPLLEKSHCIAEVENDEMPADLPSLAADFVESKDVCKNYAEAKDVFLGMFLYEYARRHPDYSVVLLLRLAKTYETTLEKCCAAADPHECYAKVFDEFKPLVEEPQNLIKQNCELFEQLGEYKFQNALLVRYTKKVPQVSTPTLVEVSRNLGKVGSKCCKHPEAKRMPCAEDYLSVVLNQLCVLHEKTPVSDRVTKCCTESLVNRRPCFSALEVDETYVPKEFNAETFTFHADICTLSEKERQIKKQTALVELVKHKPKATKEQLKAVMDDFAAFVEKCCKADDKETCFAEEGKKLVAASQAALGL
# In short: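 Plasma protein binding was estimated chromatographically on a human albumin column. Retention was correlated against a standard series of compounds with known cPPB values.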
# RH-dTom tachyzoites = test: Extracellular parasite pre-treatment assay; format: cell-based; conditions: Toxoplasma gondii, read-out: parasite growth, % of control
# In short: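 RH-dTom tachyzoites were isolated from culture and resuspended in D10 medium at 10e6/mL. They were exposed to 10 µM test compound for 4 h, then centrifuged and washed twice. Confluent HFF in 96-well plates were infected with 2000 treated tachyzoites per well. Parasite growth was read by fluorescence at 5 days post-infection and expressed relative to control.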
# [10] = system: Salmonella typhimurium (TA100 strain); test: Bacterial reverse mutation assay; format: cell-based; conditions: 0.75 μM (ca. 3x average T. gondii IC50)
# ME49 strain T. gondii = test: In vivo survivorship challenge in murine model; design: species or system Toxoplasma gondii
# In short: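 Female Swiss Webster mice, 2 months old, were infected intraperitoneally with 5000 ME49 tachyzoites. Dosing started simultaneously: test compound 5 mg/kg (n = 10), pyrimethamine 5 mg/kg (n = 20) or solvent (n = 24), IP once daily for 10 days. Vehicle was 5% DMSO, 47.5% propylene glycol, 47.5% Kollisolv. Mice were weighed daily; survival was followed over 40 d by Kaplan-Meier.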
smiles,measurement,setting,value
"CC(C)(C)C1=CC(=NNC(=O)c2ccc(C#N)cc2)C=C(C(C)(C)C)C1=O [KGW54, 4-cyano-N'-(3,5-di-tert-butyl-4-oxocyclohexa-2,5-dien-1-ylidene)benzohydrazide]",IC50,[1],> 100 µM
same,IC50,PRU T. gondii,2.2 µM
same,IC50,"RH T. gondii; read-out: RH T. gondii IC50, RH-dTom tachyzoites in HFF, fluorescence, day 5",1.2 µM
"CC(C)(C)C1=CC(=NNC(=O)c2ccc(O)cc2)C=C(C(C)(C)C)C1=O [KGW43, N'-(3,5-di-tert-butyl-4-oxocyclohexa-2,5-dien-1-ylidene)-4-hydroxybenzohydrazide]",IC50,[1],> 100 µM
"Cc1ccc(C(=O)ON=C2C=C(C(C)(C)C)C(=O)C(C(C)(C)C)=C2)cc1 [KGW72, 2,6-di-tert-butyl-4-(((4-methylbenzoyl)oxy)imino)cyclohexa-2,5-dien-1-one]",IC50,[1],> 100 µM
same,reduction of potency relative to KG8,RH T. gondii; RH strain,6 fold
"CC(C)(C)C1=CC(=NNC(=O)c2ccccc2)C=C(C(C)(C)C)C1=O [KGW15, N'-(3,5-di-tert-butyl-4-oxocyclohexa-2,5-dien-1-ylidene)benzohydrazide]",IC50,[1],> 100 µM
"CC(C)(C)C1=CC(=NNC(=O)c2c[nH]cn2)C=C(C(C)(C)C)C1=O [KGW45, N'-(3,5-di-tert-butyl-4-oxocyclohexa-2,5-dien-1-ylidene)-1H-imidazole-4-carbohydrazide]",IC50,[1],> 100 µM
same,activity against RH T. gondii (in words),RH T. gondii; RH strain,significantly weakened
"CC(C)(C)C1=CC(=NNC(=O)C2CCCCC2)C=C(C(C)(C)C)C1=O [KGW66, N'-(3,5-di-tert-butyl-4-oxocyclohexa-2,5-dien-1-ylidene)cyclohexanecarbohydrazide]",activity against RH T. gondii (in words),RH T. gondii; RH strain,abolished activity
"CC(C)(C)C1=CC(=NNC(=O)c2cccnc2)C=C(C(C)(C)C)C1=O [KGW65, N'-(3,5-di-tert-butyl-4-oxocyclohexa-2,5-dien-1-ylidene)nicotinohydrazide]",activity against PRU T. gondii (in words),PRU T. gondii,completely inactive
NNC(=O)c1ccncc1 [isoniazid],activity against T. gondii in vitro (in words),T. gondii,inactive
"Cc1ccc(C(=O)NN=C2C=C(C(C)(C)C)C(=O)C(C(C)(C)C)=C2)cc1 [KGW42, N'-(3,5-di-tert-butyl-4-oxocyclohexa-2,5-dien-1-ylidene)-4-methylbenzohydrazide]",IC50,[1],> 100 µM
"CCOc1ccc(C(=O)NN=C2C=C(C(C)(C)C)C(=O)C(C(C)(C)C)=C2)cc1 [KGW64, N'-(3,5-di-tert-butyl-4-oxocyclohexa-2,5-dien-1-ylidene)-4-ethoxybenzohydrazide]",activity against PRU T. gondii (in words),PRU T. gondii,only weakly active
"CC(C)(C)C1=CC(=NNC(=O)c2ccc([N+](=O)[O-])cc2)C=C(C(C)(C)C)C1=O [KGW44, N'-(3,5-di-tert-butyl-4-oxocyclohexa-2,5-dien-1-ylidene)-4-nitrobenzohydrazide]","parasite growth, % of control","[2]; HFF pre-treated 10 μM 24 h, washed, then infected, 5 days post-infection",no significant change in growth
same,Predicted EH,[3],0.45
same,half-life at 1 μM,[3],1.38 h
same,microsomal CLint at 1 μM,[3],21 µL/min/mg
same,IC50,[1],> 100 µM
same,IC50,[4],> 100 µM
same,IC50,[5],> 100 µM
same,IC50,PRU T. gondii,0.99 µM
same,solubility kinetic at 30 min,[6],< 1.6 µg/mL
same,IC50,[7],> 100 µM
same,half-life at 1 μM,[8],0.15 h
same,microsomal CLint at 1 μM,[8],99 µL/min/mg
same,IC50,[9],> 100 µM
same,cPPB (% Bound),human albumin,84.3 % Bound
same,activity at 10 µM,RH-dTom tachyzoites,60.3%
same,Ames Assay,[10],neither compound was mutagenic; also recorded: Negative
"CC(C)(C)C1=CC(=NNc2ccc([N+](=O)[O-])cc2[N+](=O)[O-])C=C(C(C)(C)C)C1=O [KGW59, 2,6-di-tert-butyl-4-(2-(2,4-dinitrophenyl)hydrazineylidene)cyclohexa-2,5-dien-1-one]",activity at 10 µM,"[2]; Toxoplasma gondii, HFF, read-out: parasite growth, % of control",30.2%
same,Predicted EH,[3],0.38
same,half-life at 1 μM,[3],1.85 h
same,microsomal CLint at 1 μM,[3],16 µL/min/mg
same,IC50,[1],> 100 µM
same,IC50,[4],> 100 µM
same,IC50,[5],> 100 µM
same,IC50,PRU T. gondii,1.4 µM
same,solubility kinetic at 30 min,[6],< 1.6 µg/mL
same,IC50,[7],> 100 µM
same,Predicted EH,[8],0.50
same,half-life at 1 μM,[8],0.617 h
same,microsomal CLint at 1 μM,[8],46 µL/min/mg
same,IC50,[9],> 100 µM
same,survivorship (in words),ME49 strain T. gondii,significantly increased survivorship
same,Ames Assay,[10],neither compound was mutagenic; also recorded: Negative
"CC1(C)CC(=NNC(=O)c2ccncc2)CC(C)(C)C1=O [KGW73, N'-(3,3,5,5-tetramethyl-4-oxocyclohexylidene)isonicotinohydrazide]",IC50,[1],> 100 µM
same,activity against RH T. gondii (in words),RH T. gondii; RH strain,inactive
